16 compounds from ChEMBL document CHEMBL1135546, “Dicaffeoyltartaric acid analogues inhibit human immunodeficiency virus type 1 (HIV-1) integrase and HIV-1 replication at nontoxic concentrations” (J Med Chem, 2002) can be followed below.

Data set [1] has as its system Human immunodeficiency virus 1. Nature of the data set: Inhibition of 50% of the integrase-mediated catalysis of the Y-oligo substrate. The class given is functional.
The nature of data set [2]: Therapeutic index (ratio of CT5 to ED50). The note with it: for selectivity ratio: read-out: TI.
Data set [3] concerns Human immunodeficiency virus 1. Put plainly: Inhibition of 50% of the integrase-mediated catalysis of the V1/V2 substrate. The class given is functional.
Data set [4] relates to Human immunodeficiency virus 1. Nature of the data set: Inhibition of HIV replication by 50%. The class given is functional. The note with it: read-out: ED50 (the source's name).
Another data set concerns MT2. Put plainly: Inhibition of MT-2 cell growth by 5% or less over a 72 hr time period. The class given is functional, Homo sapiens. In outline: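 Compounds dissolved in water, 95% ethanol or ethanol/DMSO, diluted in growth medium, filter-sterilized, 2-fold serial dilutions in triplicate. MT-2 cells (2 × 10^5) exposed 72 h at 37 °C; viability by neutral red dye uptake. CT5 = 5% growth inhibition (within 1 SD of untreated controls), taken from linear part of dose-response curve; reported as greater than top concentration when not reachable.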

Data set [5] relates to Human immunodeficiency virus 1. Put plainly: Inhibition of 50% of the integrase-mediated catalysis of the V1/V2 substrate with 95% confidence interval. The class given is functional.
Data set [6] deals with Human immunodeficiency virus 1. Nature of the data set: Inhibition of 50% of the integrase-mediated catalysis of the Y-oligo substrate with 95% confidence interval. In kind it is functional.

Structures are written as SMILES.

As a reminder, the IC50 is the midpoint of a concentration-inhibition curve. A lower IC50 goes with greater potency. On to `O=C(O)C(O)C(O)C(=O)O` (stereo not drawn), for which the IC50 in data set [1] and in data set [3] was above 25 µM throughout. The selectivity ratio in data set [2] was below 1. Further, the EC50 in data set [4] (Human immunodeficiency virus 1) was above 1000 µM. Besides, the CT5 in the data set on MT2 is above 1000 µM.

For `NC(=O)C(Cc1ccc(O)c(O)c1)C(Cc1ccc(O)c(O)c1)C(=O)O` (stereo not drawn), the values for the 50% inhibitory concentration (IC50) in data set [5] (Human immunodeficiency virus 1) and in data set [6] (Human immunodeficiency virus 1) were above 10 µM and 2.84 µM, respectively. The selectivity ratio in data set [2] came to 2.5. Moreover, the EC50 in data set [4] (Human immunodeficiency virus 1) turned out to be 49 µM. The compound further came in with a CT5 in the data set on MT2 of 123 µM.

On to `CCCCCCCCCCNC(=O)C(Cc1ccc(O)c(O)c1)C(Cc1ccc(O)c(O)c1)C(=O)O` (stereo not drawn), for which the 50% inhibitory concentration (IC50) in data set [5] (Human immunodeficiency virus 1) and in data set [6] (Human immunodeficiency virus 1) was above 10 µM throughout. The selectivity ratio in data set [2] is below 1. Further, the EC50 in data set [4] (Human immunodeficiency virus 1) was above 37 µM. In addition, the CT5 in the data set with MT2 was found to be 34 µM.

As for `O=C(/C=C\c1ccc(O)c(O)c1)NC(COC(=O)/C=C/c1ccc(O)c(O)c1)C(=O)O` (stereo not drawn), the IC50 came out at 0.33 µM in data set [5] (Human immunodeficiency virus 1) and 0.12 µM in data set [6] (Human immunodeficiency virus 1). In addition, the selectivity ratio in data set [2] was 16. Moreover, in data set [4], the EC50 amounted to 2.5 µM. The CT5 in the data set with MT2 was determined as 39 µM.

Turning to `O=C(/C=C/c1ccc(O)c(O)c1)NCC(OC(=O)/C=C\c1ccc(O)c(O)c1)C(=O)O` (stereo not drawn), the concentration for half-maximal inhibition (IC50) in data set [5] (Human immunodeficiency virus 1) came out at 0.37 µM; in data set [6] (Human immunodeficiency virus 1), 0.19 µM. Also, in data set [2], the selectivity ratio is 88. The EC50 in data set [4] (Human immunodeficiency virus 1) was 2 µM. The same compound registered a CT5 in the data set with MT2 of 175 µM.

Consider `O=C(OC(C(=O)O)C(OC(=O)c1ccsc1)C(=O)O)c1ccsc1` (stereo not drawn), for which the 50% inhibitory concentration (IC50) in data set [1] and in data set [3] was above 10 µM each time. Also, the selectivity ratio in data set [2] is below 1. For the same compound, in data set [4] (Human immunodeficiency virus 1), the EC50 is above 95 µM. The compound further gave a CT5 in the data set with MT2 of 100 µM.

With `CC(CCC(=O)O)C1CC[C@H]2[C@@H]3CCC4C[C@H](OC(=O)/C=C/c5ccc(O)c(O)c5)CC[C@]4(C)[C@H]3C[C@H](OC(=O)/C=C/c3ccc(O)c(O)c3)[C@]12C` (stereo partly drawn), the IC50 in data set [6] (Human immunodeficiency virus 1) worked out at 1.97 µM. In addition, the selectivity ratio in data set [2] was below 1. Moreover, the EC50 in data set [4] (Human immunodeficiency virus 1) was above 17 µM. In addition, the CT5 in the data set with MT2 came to 6.4 µM.

`CC(CCC(=O)O)C1CC[C@H]2[C@@H]3[C@H](OC(=O)/C=C/c4ccc(O)c(O)c4)CC4C[C@H](OC(=O)/C=C/c5ccc(O)c(O)c5)CC[C@]4(C)[C@H]3C[C@H](OC(=O)/C=C/c3ccc(O)c(O)c3)[C@]12C` (stereo partly drawn): the IC50 came to 0.97 µM in data set [5] (Human immunodeficiency virus 1) and 0.75 µM in data set [6] (Human immunodeficiency virus 1). Also, in data set [2], the selectivity ratio was below 1. Besides, in data set [4] (Human immunodeficiency virus 1), the EC50 is above 140 µM. For the same compound, in the data set on MT2, the CT5 came to 11.4 µM.

Take `O=C(OC(C(=O)O)C(OC(=O)c1cccs1)C(=O)O)c1cccs1` (stereo not drawn): the half-maximal inhibitory concentration (IC50) in data set [1] and in data set [3] was above 10 µM each time. Moreover, the selectivity ratio in data set [2] is below 1. Also, in data set [4] (Human immunodeficiency virus 1), the EC50 is above 190 µM. The CT5 in the data set on MT2 was above 190 µM.

Turning to `CC(=O)Oc1ccc(/C=C/C(=O)OC(C(=O)O)C(OC(=O)/C=C/c2ccc(OC(C)=O)c(OC(C)=O)c2)C(=O)O)cc1OC(C)=O` (stereo not drawn), the 50% inhibitory concentration (IC50) was above 10 µM in data set [5] (Human immunodeficiency virus 1) and 15.7 µM in data set [6] (Human immunodeficiency virus 1). Further, in data set [2], the selectivity ratio was 4.5. In addition, in data set [4] (Human immunodeficiency virus 1), the EC50 was 4 µM. This compound also registered a CT5 in the data set with MT2 of 18.6 µM.

Regarding `CCN(CC)C(=O)C(Cc1ccc(O)c(O)c1)C(Cc1ccc(O)c(O)c1)C(=O)O` (stereo not drawn), the IC50 was above 10 µM in data set [5] (Human immunodeficiency virus 1) and 5.27 µM in data set [6] (Human immunodeficiency virus 1). The selectivity ratio in data set [2] was 0.5. For the same compound, the EC50 in data set [4] (Human immunodeficiency virus 1) came to 186 µM. Moreover, the CT5 with MT2 stood at 93 µM.

Take `O=C(O)C(=C\c1ccc(O)c(O)c1)/C(=C/c1ccc(O)c(O)c1)C(=O)O`: the half-maximal inhibitory concentration (IC50) in data set [5] (Human immunodeficiency virus 1) was 0.83 µM; in data set [6] (Human immunodeficiency virus 1), 2.19 µM. Also, in data set [2], the selectivity ratio stood at 12. Further, the EC50 in data set [4] (Human immunodeficiency virus 1) came to 4.4 µM. In the data set on MT2, this compound yielded a CT5 of 55 µM.

Turning to `O=C(/C=C\c1ccc(O)c(O)c1)NC(CNC(=O)/C=C/c1ccc(O)c(O)c1)C(=O)O` (stereo not drawn), the IC50 came out at 0.83 µM in data set [5] (Human immunodeficiency virus 1) and 0.57 µM in data set [6] (Human immunodeficiency virus 1). The selectivity ratio in data set [2] amounted to 1. The EC50 in data set [4] (Human immunodeficiency virus 1) was found to be 35 µM. Further, in the data set on MT2, the CT5 stood at 35 µM.

On to `O=C(/C=C/c1ccc(O)c(O)c1)Nc1cc(NC(=O)/C=C/c2ccc(O)c(O)c2)cc(C(=O)O)c1`, for which the half-maximal inhibitory concentration (IC50) in data set [6] (Human immunodeficiency virus 1) is 0.73 µM. In data set [2], the selectivity ratio was 10. Moreover, the EC50 in data set [4] (Human immunodeficiency virus 1) stood at 4.6 µM. This compound had a CT5 in the data set on MT2 of 47 µM.

Regarding `O=C(O)C(Cc1ccc(O)c(O)c1)C(Cc1ccc(O)c(O)c1)C(=O)O` (stereo in doubt; 23b), the 50% inhibitory concentration (IC50) in data set [5] turned out to be 0.23 µM; in data set [6], 4.32 µM. Also, in data set [2], the TI was 6. Moreover, in data set [4], the EC50 came out at 12.6 µM. The compound also gave a CT5 in the data set with MT2 of 76 µM.

`O=C(O)C(Cc1ccc(O)c(O)c1)C(Cc1ccc(O)c(O)c1)C(=O)O` (stereo in doubt; 24b): the figures for the IC50 in data set [5] (Human immunodeficiency virus 1) and in data set [6] (Human immunodeficiency virus 1) were 0.44 µM and 2.78 µM, respectively. Besides, the TI in data set [2] worked out at 37. Moreover, the EC50 in data set [4] was determined as 1.9 µM. The CT5 in the data set on MT2 amounted to 71 µM.
